Data as given in ChEMBL document CHEMBL1128210, “Structure-activity relationship of omeprazole and analogues as Helicobacter pylori urease inhibitors” (J Med Chem, 1995).

How the values were obtained:
[1] = tested on: Helicobacter pylori; assay: Urease activity in wild type H pylori, CCUG 15818, at 100 uM
Method in brief: (§1)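 CCUG 15818 grown 3 days at 37 °C microaerophilic on Columbia blood agar, washed three times in PBS at assay pH, set to A560 0.3. Cells preincubated with compound (MeOH or DMSO, ≤1% solvent) for 30 min at 37 °C, then mixed 1:1 with 200 mM urea for 10 min. Ammonia read by nitroprusside-catalysed phenol–hypochlorite at A650 against (NH4)2SO4. Compound colour blank subtracted; expressed as % of control.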

[2] = tested on: Helicobacter pylori; assay: Urease activity in H pylori, CCUG 15818, at 10 uM; method in brief: as §1
[3] = tested on: Helicobacter pylori; assay: Urease activity was determined in wild type-H pylori, CCUG 15818, at a concentration of 1 uM; method in brief: as §1
[4] = Relative retention time of the compound; assay type: ADME
[5] = pKa value of the compound (benzimidazole ring substitutions dependent); assay type: physicochemical; details: read-out: pKabz
[6] = pKa value of the compound (pyridine ring substitutions dependent); assay type: physicochemical; details: read-out: pKapy
[7] = Half life at pH 7 is a measure of the rate by which the compound is converted to the active species; assay type: ADME; details: buffer
[8] = tested on: Helicobacter pylori; assay: Urease activity was determined in wild type-H pylori, CCUG 15818 in the presence of beta mercaptoethanol at a concentration of 100 uM
Method in brief: (§2)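 Intact CCUG 15818 cells (A560 0.3, washed in PBS) preincubated 30 min at 37 °C with compound at 1, 10 or 100 μM plus 100 μM β-mercaptoethanol. Urea was then added 1:1 from a 200 mM solution. After 10 min, ammonia was measured by indophenol (phenol–hypochlorite/nitroprusside) absorbance at 650 nm and expressed as % of control.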

[9] = tested on: Helicobacter pylori; assay: Urease activity was determined in wild type-H pylori, CCUG 15818 in the presence of beta mercaptoethanol at a concentration of 10 uM; method in brief: as §2
[10] = tested on: Helicobacter pylori; assay: Urease activity was determined in wild type-H pylori, CCUG 15818 in the presence of beta mercaptoethanol at a concentration of 1 uM; method in brief: as §2
[11] = pKa value of the compound (benzimidazole ring substitutions dependent) at pH 6; assay type: physicochemical; details: read-out: pKabz
[12] = pKa value of the compound (pyridine ring substitutions dependent) at pH 6; assay type: physicochemical; details: read-out: pKapy
[13] = Relative retention time at pH 6; assay type: ADME; details: buffer
[14] = Half life at pH 6 is a measure of the rate by which the compound is converted to the active species.; details: buffer
[15] = tested on: Helicobacter pylori; assay: Urease activity was determined in wild type-H pylori, CCUG 15818, at a concentration of 1 uM at pH 6
[16] = tested on: Helicobacter pylori; assay: Urease activity was determined in wild type-H pylori, CCUG 15818, at a concentration of 10 uM at pH 6
[17] = tested on: Helicobacter pylori; assay: Urease activity was determined in wild type-H pylori, CCUG 15818, at a concentration of 100 uM at pH 6
[18] = tested on: Helicobacter pylori; assay: Urease activity was determined in wild type-H pylori, CCUG 15818, at a concentration of 100 nM
Method in brief: (§3)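 Washed whole cells grown 3 days at 37 °C under microaerophilic conditions, resuspended in PBS at assay pH to A560 = 0.3. Compound (in MeOH or DMSO, ≤1% solvent) preincubated 30 min at 37 °C with shaking. 200 mM urea added 1:1; stopped after 10 min with phenol–nitroprusside/hypochlorite reagents, 15 min colour, A650 vs (NH4)2SO4 standard; percent of control.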

[19] = tested on: Helicobacter pylori; assay: Urease activity was determined in wild type-H pylori, CCUG 15818, at a concentration of 10 nM; method in brief: as §3
[20] = tested on: Helicobacter pylori; assay: Urease activity was determined in wild type-H pylori, CCUG 15818, at a concentration of 1 nM; method in brief: as §3

Row | Compound | Urease activity (% of control) [1] [%] | Urease activity (% of control) [2] [%] | Urease activity (% of control) [3] [%] | Log k'o [4] | pKa [5] | pKa [6] | half-life [7] [h] | also measured
1 | Cc1cc(C)c(C[S+]([O-])c2nc3cc(Cl)ccc3[nH]2)nc1C (configuration not stated) | 164 | 105 | 97 |  |  |  |  | 
2 | Cc1c(OCC(F)(F)F)ccnc1C[S+]([O-])c1nc2ccccc2[nH]1 (configuration not stated) [LANSOPRAZOLE] | 29 | 103 | 105 | 1.1 | 8.7 | 3.9 | 13 | 
3 | COc1c(OCC2CC2)ccnc1C[S+]([O-])c1nc2cc(F)ccc2[nH]1 (configuration not stated) | 84 | 94 | 104 | 1.16 | 8.4 | 3.8 | 50 | 
4 | COc1ccnc(C[S+]([O-])c2nc3c(F)cccc3[nH]2)c1 (configuration not stated) | 58 | 95 | 93 | 0.26 | 7.5 | 4.4 | 23 | 
5 | COc1ccnc(C[S+]([O-])c2nc3cc(C(C)(C)C)ccc3[nH]2)c1C (configuration not stated) | 1 | 42 |  | 1.55 | 9.1 | 4.8 | 1 | Control [8]: 106%; Control [9]: 95%; Control [10]: 105%
6 | COc1ccc2[nH]c([S+]([O-])Cc3nccc(OC(C)C)c3C)nc2c1 (configuration not stated) | 0 | 35 | 86 | 1.22 | 8.9 | 5.1 | 1.5 | 
7 | COc1ccc2[nH]c([S+]([O-])Cc3ncc(C)c(OC)c3C)nc2c1 (configuration not stated) [OMEPRAZOLE] | 64 | 96 | 109 | 0.83 | 8.7 | 4 | 23 | pKa [11]: 8.7; pKa [12]: 4; Log k'o [13]: 0.83; half-life [14]: 0.917 h; Control [15]: 115%; Control [16]: 88%; Control [17]: 28%
8 | CCOc1ccnc(C[S+]([O-])c2nc3ccccc3[nH]2)c1C (configuration not stated) | 8 | 38 | 76 | 0.92 | 8.8 | 4.9 | 0.9 | 
9 | COc1ccnc(C[S+]([O-])c2nc3cc4c(cc3[nH]2)CCC4)c1C (configuration not stated) | 0 | 35 | 36 | 1.21 | 9.4 | 4.9 | 1.17 | 
10 | COc1ccc2[nH]c(SCc3ncc(C)c(OC)c3C)nc2c1 | 99 | 101 | 109 |  |  |  |  | 
11 | COc1ccnc(C[S+]([O-])c2nc3cc(CO)ccc3[nH]2)c1C (configuration not stated) | 32 | 38 | 72 | 0.18 | 8.6 | 4.7 | 1 | 
12 | COc1ccnc(C[S+]([O-])c2nc3c(F)cc(F)cc3[nH]2)c1 (configuration not stated) | 80 | 89 | 106 | 0.09 | 7.6 | 4.1 | 32 | 
13 | COc1ccnc(C[S+]([O-])c2nc3cc(F)c(F)cc3[nH]2)c1OC (configuration not stated) |  |  |  | 0.6 | 7.8 | 3.6 | 69 | 
14 | NP(N)(=O)NC(=O)c1ccc(F)cc1 |  |  |  |  |  |  |  | Control [18]: 0%; Control [19]: 10%; Control [20]: 80%
